# From ChEMBL document CHEMBL1152276, “Substituted 2-imino-5-arylidenethiazolidin-4-one inhibitors of bacterial type III secretion” (J Med Chem, 2008)
# Active and inactive are the calls of the source. The calls are words filed in the database; no cut-off is given here.
# System: Salmonella typhimurium
# Experiment: Growth inhibition of Salmonella enterica serovar Typhimurium ATCC 14028 up to 1 mM
# Type: functional, organism-based
# Settings: Salmonella enterica subsp. enterica serovar Typhimurium
# Procedure, shortened: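 Aliquots (30 μL) of a 2 mL overnight culture were dosed with 0.1, 1.0, 2.0, 3.0, 6.0 or 15.0 μL of compound in DMSO. DMSO alone in LB served as the control.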
row,SMILES,Activity
1,COc1cc(/C=C2\S/C(=N\c3ccccc3)N([C@@H](CCCN)C(=O)N[C@@H](Cc3ccc(-c4ccccc4)cc3)C(N)=O)C2=O)cc(OC)c1O,inactive
2,COc1cc(/C=C2\S/C(=N\c3ccccc3)N(c3ccc(CNC(=O)OC(C)(C)C)cc3)C2=O)cc(OC)c1O,inactive
3,COc1cc(/C=C2\S/C(=N\c3ccccc3)N(c3ccc(CN)cc3)C2=O)cc(OC)c1O,inactive
4,COc1cc(/C=C2\S/C(=N\c3ccccc3)N([C@@H](Cc3ccc(-c4ccccc4)cc3)C(=O)N[C@@H](CCCNC(=N)N)C(N)=O)C2=O)cc(OC)c1O,inactive
5,COc1cc(/C=C2\S/C(=N\c3ccccc3)N(c3ccccc3)C2=O)cc(OC)c1O,inactive

# System: not listed separately
# Experiment: Inhibition of Salmonella enterica serovar Typhimurium type 3 secretion system-mediated SipA protein secretion by Western blotting
# Design: species or system Salmonella enterica subsp. enterica serovar Typhimurium
# Settings: not given
# Procedure, shortened: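 Bacteria were grown 18 h in LB broth and pelleted, and culture supernates were 0.2 μm-filtered. Proteins were precipitated with 10% TCA on ice for 30 min, centrifuged, acetone-washed and resolved by SDS-PAGE. Western blots were probed with polyclonal anti-SipA. IC50 was calculated from percent inhibition of secreted SipA using at least 3 inhibitor concentrations.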
row,IC50 [µM],SMILES
1,13,COc1cc(/C=C2\S/C(=N\c3ccccc3)N([C@@H](CCCN)C(=O)N[C@@H](Cc3ccc(-c4ccccc4)cc3)C(N)=O)C2=O)cc(OC)c1O
2,29,COc1cc(/C=C2\S/C(=N\c3ccccc3)N(C(C)C(=O)N[C@@H](Cc3c[nH]c4ccccc34)C(N)=O)C2=O)cc(OC)c1O (stereo in doubt; 44b)
3,51,COc1ccc(N2C(=O)/C(=C/c3cc(OC)c(O)c(OC)c3)S/C2=N\c2ccccc2)cc1
4,322,O=C1/C(=C/c2ccc(Cl)cc2)S/C(=N\c2ccccc2)N1c1ccccc1
5,4,COc1cc(/C=C2\S/C(=N\c3ccccc3)N(CCCC(=O)OC(C)(C)C)C2=O)cc(OC)c1O
6,278,COc1ccc(N2C(=O)/C(=C/C3CCCCC3)S/C2=N\c2ccccc2)cc1
7,41,COc1cc(/C=C2\S/C(=N\c3ccccc3)N(C(CCCNC(=N)N)C(=O)N[C@@H](C)C(N)=O)C2=O)cc(OC)c1O (stereo partly specified)
8,65,COc1cc(/C=C2\S/C(=N\c3ccccc3)N(C(CCCNC(=N)N)C(=O)N3CSC[C@H]3C(N)=O)C2=O)cc(OC)c1O (stereo partly specified)
9,32,COc1cc(/C=C2\S/C(=N\c3ccccc3)N([C@@H](CCCN)C(=O)N[C@@H](C)C(N)=O)C2=O)cc(OC)c1O
10,52,COc1cc(/C=C2\S/C(=N\c3ccccc3)N(C(C(=O)N[C@@H](Cc3ccc(O)cc3)C(N)=O)C(C)C)C2=O)cc(OC)c1O (stereo partly specified)
11,30,COc1cc(/C=C2\S/C(=N\c3ccccc3)N(C(C)C(=O)N[C@@H](Cc3c[nH]c4ccccc34)C(N)=O)C2=O)cc(OC)c1O (stereo in doubt; 44a)
12,54,COc1cc(/C=C2\S/C(=N\c3ccccc3)N(CCCCCCN)C2=O)cc(OC)c1O
13,45,COc1cc(/C=C2\S/C(=N\c3ccccc3)N(c3ccc(CNC(=O)OC(C)(C)C)cc3)C2=O)cc(OC)c1O
14,56,COc1cc(/C=C2\S/C(=N\c3ccccc3)N(C(CCCN)C(=O)N[C@@H](CC3CNc4ccccc43)C(N)=O)C2=O)cc(OC)c1O (mixture of isomers)
15,38,COc1cc(/C=C2\S/C(=N\c3ccccc3)N([C@H](C)C(=O)N[C@@H](CCCNC(=N)N)C(N)=O)C2=O)cc(OC)c1O
16,244,CC(C)(C)/C=C1\S/C(=N\c2ccccc2)N(c2ccccc2)C1=O
17,52,COc1cc(/C=C2\S/C(=N\c3ccccc3)N(c3ccc(CN)cc3)C2=O)cc(OC)c1O
18,9,COc1cc(/C=C2\S/C(=N\c3ccccc3)N([C@H](C)C(=O)N[C@@H](CCCN)C(N)=O)C2=O)cc(OC)c1O
19,3,COc1cc(/C=C2\S/C(=N\c3ccccc3)N([C@@H](Cc3ccc(-c4ccccc4)cc3)C(=O)N[C@@H](CCCNC(=N)N)C(N)=O)C2=O)cc(OC)c1O
20,62,COc1cc(/C=C2\S/C(=N\c3ccccc3)N([C@@H](C)C(=O)N[C@@H](C)C(N)=O)C2=O)cc(OC)c1O

row,IC50 [µM],SMILES
1,77,COc1cc(/C=C2\S/C(=N\c3ccccc3)N([C@@H](C)C(=O)N[C@@H](CCCNC(=N)N)C(N)=O)C2=O)cc(OC)c1O
2,55,"COc1cc(/C=C2\S/C(=N\c3ccccc3)N(C(Cc3ccc(-c4ccccc4)cc3)C(=O)N[C@@H](CCCN)C(N)=O)C2=O)cc(OC)c1O (single isomer, unassigned)"
3,83,COc1cc(/C=C2\S/C(=N\c3ccccc3)N(c3ccccc3)C2=O)cc(OC)c1O
4,376,O=C1/C(=C/c2ccncc2)S/C(=N\c2ccccc2)N1c1ccccc1
5,50,COc1cc(/C=C2\S/C(=N\c3ccccc3)N([C@@H](CCCNC(=N)N)C(=O)N[C@@H](Cc3ccc(-c4ccccc4)cc3)C(N)=O)C2=O)cc(OC)c1O
6,101,COc1cc(/C=C2\S/C(=N\c3ccc(CN)cc3)N(c3ccccc3)C2=O)cc(OC)c1O
7,115,COc1cc(/C=C2\S/C(=N\c3ccccc3)N(C(CCCNC(=N)N)C(=O)N3Cc4ccccc4C[C@H]3C(N)=O)C2=O)cc(OC)c1O (stereo partly specified)
8,137,COc1ccc(/N=C2\S/C(=C\c3ccncc3)C(=O)N2c2ccccc2)cc1
9,16,COc1cc(/C=C2\S/C(=N\c3ccccc3)N([C@@H](C)C(=O)N[C@@H](CCCN)C(N)=O)C2=O)cc(OC)c1O
10,36,COc1cc(/C=C2\S/C(=N\c3ccccc3)N(CC(=O)O)C2=O)cc(OC)c1O
11,50,COc1cc(/C=C2\S/C(=N\c3ccccc3)N([C@@H](CCC(=O)O)C(=O)N[C@@H](Cc3ccc(-c4ccccc4)cc3)C(N)=O)C2=O)cc(OC)c1O
12,225,O=C1/C(=C/C2CCCCC2)S/C(=N\c2ccccc2)N1c1ccccc1
13,160,COc1ccc(N2C(=O)/C(=C/C(C)(C)C)S/C2=N\c2ccccc2)cc1
14,278,COc1ccc(/C=C2\S/C(=N\c3ccccc3)N(c3ccccc3)C2=O)cc1OC
15,52,COc1cc(/C=C2\S/C(=N\c3ccccc3)N(C(CCCN)C(=O)N[C@H](CC3CNc4ccccc43)C(N)=O)C2=O)cc(OC)c1O (mixture of isomers)
16,26,CSc1ccc(/C=C2\S/C(=N\c3ccccc3)N(c3ccccc3)C2=O)cc1
17,8,COc1cc(/C=C2\S/C(=N\c3ccccc3)N([C@H](Cc3ccc(-c4ccccc4)cc3)C(=O)N[C@@H](CCCNC(=N)N)C(N)=O)C2=O)cc(OC)c1O
18,66,COc1cc(/C=C2\S/C(=N\c3ccccc3)N(CCCC(=O)O)C2=O)cc(OC)c1O
19,112,COc1cc(/C=C2\S/C(=N\c3ccccc3)N([C@@H](C)C(=O)N[C@@H](Cc3ccc(O)cc3)C(N)=O)C2=O)cc(OC)c1O

# System: Salmonella enterica subsp. enterica serovar Typhimurium
# Experiment: Inhibition of Salmonella enterica serovar Typhimurium type 3 secretion system-mediated SipA protein secretion at 1 uM by Western blotting
# Settings: not given
row,Activity,SMILES
1,Active,COc1cc(/C=C2\S/C(=N\c3ccccc3)N(CCCC(=O)OC(C)(C)C)C2=O)cc(OC)c1O
2,Active,COc1cc(/C=C2\S/C(=N\c3ccccc3)N(CC(=O)O)C2=O)cc(OC)c1O
